V1R ag counter: counter-screen for oxytocin receptor agonists: human V1a receptor agonists; P37288; CHO-V1R cells, Fluo-8 calcium fluorescence, agonist mode; 0% DMSO, 100% 3 nM vasopressin; activation, % at 3 µM; actives 0.25% (n = 320,000);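 active means activation above the mean activation of all tested compounds plus 3 SD, per screening run, cut at about 20% in these data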;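 further: signal is peak over basal fluorescence ratio across a 100 second FLIPR read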
Target sequence (P37288 whole entry, looked up): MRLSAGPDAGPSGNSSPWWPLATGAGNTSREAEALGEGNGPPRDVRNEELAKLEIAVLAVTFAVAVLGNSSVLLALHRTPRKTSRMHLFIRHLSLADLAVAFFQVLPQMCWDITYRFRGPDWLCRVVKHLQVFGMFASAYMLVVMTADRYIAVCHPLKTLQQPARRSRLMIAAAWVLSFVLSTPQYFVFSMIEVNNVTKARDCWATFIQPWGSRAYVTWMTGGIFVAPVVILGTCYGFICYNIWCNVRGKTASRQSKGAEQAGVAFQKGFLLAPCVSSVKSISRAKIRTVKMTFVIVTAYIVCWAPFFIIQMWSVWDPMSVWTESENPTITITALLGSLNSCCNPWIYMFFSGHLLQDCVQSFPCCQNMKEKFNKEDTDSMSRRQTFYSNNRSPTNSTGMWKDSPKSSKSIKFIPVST
OXTR agonist: human OXTR agonism. P30559. CHO-OTR cells, Fluo-8 calcium fluorescence; normalized: DMSO 0%, oxytocin 100%. activation, % at 3 µM. actives 0.32% (n = 320,000);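 active means activation above the mean of all tested compounds plus 3 SD, cutoff set per screening run, cut at about 20% in these data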;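 further: peak over basal fluorescence ratio from a 100 s FLIPR kinetic read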
TAAR1 agonist: agonists of human TAAR1 | Q96RJ0 | CHO RD-HGA16 TAAR1, Fluo-8 calcium fluorescence; vehicle wells 0%, saturating PEA agonist 100% | activation, % at 3 µM | actives 0.99% (n = 360,000) | AID 624467;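 active means activation above the mean activation of all test compounds in the run plus 3 SD, cut at about 38% in these data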
Target sequence (Q96RJ0 whole entry, looked up): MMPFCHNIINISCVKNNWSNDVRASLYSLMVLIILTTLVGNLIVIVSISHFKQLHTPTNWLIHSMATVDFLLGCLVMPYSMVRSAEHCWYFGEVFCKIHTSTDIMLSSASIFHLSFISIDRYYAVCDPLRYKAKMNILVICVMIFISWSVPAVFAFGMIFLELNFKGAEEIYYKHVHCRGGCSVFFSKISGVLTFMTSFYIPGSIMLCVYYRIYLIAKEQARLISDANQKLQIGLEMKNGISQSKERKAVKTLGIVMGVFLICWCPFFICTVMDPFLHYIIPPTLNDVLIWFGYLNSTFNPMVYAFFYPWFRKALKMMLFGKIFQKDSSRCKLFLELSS
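Assay system – CHO-derived RD-HGA16 cells with stable Gα16 and human TAAR1 · Compound dosing – one-point dosing at 3 µM (nominal) · Incubation – 17-24 h seeding, 75 min 37 °C dye, 30 min RT · Measured by – kinetic Fluo-8 calcium fluorescence · Control set – DMSO vehicle as 0%, PEA at EC100 as 100% · Repeats – single well for each compound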
OXTR potentiator: potentiates the human oxytocin receptor response; P30559; CHO-OTR cells, Fluo-8 calcium fluorescence, potentiator mode; 0% = oxytocin EC15, 100% = EC100; activation, % at 3 µM; actives 0.061% (n = 320,000);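 active means activation above that plate's cutoff, the mean activation of tested compounds plus 3 SD, cut at about 6.6% in these data, passing the limit was not always enough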
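Material: human OTR in CHO cells. Compound: 3.0 µM, one dose. Timing: compound 6 min at room temperature before oxytocin, 100 s read. Evaluation: % activation of max/min ratio relative to oxytocin controls. Replication: single well per compound, singlicate. Signal: Fluo-8 calcium dye fluorescence.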
TAAR1 antag: human TAAR1 antagonism. Q96RJ0. CHO RD-HGA16 TAAR1, Fluo-8 calcium fluorescence, antagonist. inhibition, % at 3 µM. actives 1.5% (n = 360,000);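 active means inhibition above a per-plate cutoff, the mean inhibition of test compounds on that plate plus 3 SD, cut at about 49% in these data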
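System: CHO RD-HGA16 cells bearing hTAAR1. Reagent: EC80 β-phenethylamine stimulus. Schedule: seeding 17-24 h prior, 75-min 37 °C, 30-min RT dye loading. Signal: Fluo-8 intracellular calcium dye fluorescence, real-time kinetic reads. Read-out: % inhibition from peak post-agonist over basal fluorescence ratio. Benchmarks: vehicle wells and EC80 agonist wells. Replicates: n of 1.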
TAAR1 ag confirm: confirmation of human TAAR1 agonists. shares compounds with TAAR1 agonist. CHO RD-HGA16 TAAR1, Fluo-8 calcium fluorescence; scaled: DMSO 0%, maximal phenethylamine 100%. activation, % at 3 µM. actives 82% (n = 2,400). AID 651783;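 active means activation above a cutoff set at the run's mean compound activation plus 3 SD, cut at about 39% in these data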
Ga16 ag counter: nonselective agonist in parental cells, TAAR1 agonist counter-screen; actives 50% (n = 2,400); activation, % at 3 µM; shares compounds with TAAR1 agonist; AID 651787; CHO-Ga16 parental, Fluo-8 calcium fluorescence; normalized to maximal ATP response, DMSO zero;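 active means activation above the run cutoff, the mean activation over all tested wells plus 3 SD, cut at about 12% in these data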
TAAR1 desensitize: human TAAR1 agonist that also desensitizes the receptor | shares compounds with TAAR1 agonist | CHO RD-HGA16 hTAAR1, Fluo-8 calcium, beta-PEA response inhibition | inhibition, % at 3 µM | actives 46% (n = 2,400) | AID 651951;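 active means inhibition above the run cutoff, the mean inhibition of all test compounds plus 3 SD, cut at about 49% in these data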;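 further: beta-PEA stimulus applied at its EC80; loss of beta-PEA calcium signal after compound pretreatment read as receptor desensitization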
Ga16 antag count: nonselective Ga16 antagonism, counter-screen. actives 39% (n = 2,400). inhibition, % at 3 µM. CHO-Ga16 ATP-induced calcium, Fluo-8 fluorescence. shares compounds with TAAR1 agonist;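 active means inhibition above the plate's mean compound inhibition plus 3 SD, computed per plate, cut at about 22% in these data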
Of the large screens only hits and unclear results are named; the others gave an inactive call (follow-up assays come after a bar, where shown). In the library only some 2.3% were active in any assay of this set; here they are far more common.

O=C(O)c1ccccc1NC(=S)NC(=O)c1sc2ccccc2c1Cl	none
C=CCc1c(C)[nH]c2ccc(C)cc2c1=O	none
COC(=O)c1ccccc1NC(=O)CSc1nncn1-c1ccccn1	none
CCn1c(C)nc2cc(C(=O)NNC(=S)Nc3ccc(F)cc3)ccc21	none
CCOC(=O)N[C@H](C(=O)N1CCC[C@H]1C(=O)NCCc1ccccc1Cl)c1ccccc1	TAAR1 agonist 69, TAAR1 antag 64 (no result: V1R ag counter, OXTR agonist, OXTR potentiator) | TAAR1 ag confirm 85 | Ga16 ag counter inactive | TAAR1 desensitize 83 | Ga16 antag count inactive
Cc1ccccc1NS(=O)(=O)c1ccc(C(=O)N2CCCCCC2)cc1	none
COC(=O)c1ccc(CNC(=O)c2ccc3c(c2)NC(=O)CS3)cc1	none
COc1ccccc1CCNC(=O)C1CCCO1 (stereo not given)	TAAR1 agonist 43 | TAAR1 ag confirm 73 | Ga16 ag counter inactive | TAAR1 desensitize inactive | Ga16 antag count inactive
CCCCN(CCCC)C(=O)C1CC=CCC1C(=O)O (stereo not given)	none
CCCCCCCCN1C(=O)[C@@H](CC(=O)NCCc2ccccc2OC)C[C@@]2(C(=O)OC)C1=C[C@H](C1CCCC1)O[C@@H]2C	TAAR1 agonist 62 (no result: V1R ag counter, OXTR agonist, OXTR potentiator) | TAAR1 ag confirm 72 | Ga16 ag counter inactive | TAAR1 desensitize 64 | Ga16 antag count inactive
O=C(NNC(=O)c1ccc(Cl)c(Cl)c1)c1ccncc1	none
O=C(CC1CCCC1)N[C@H](C(=O)N1CCC[C@H]1C(=O)NCc1ccccc1)c1ccccc1	none (no result: V1R ag counter, OXTR agonist, OXTR potentiator)
CC(/C=N/n1cnnc1)=C\c1ccccc1	TAAR1 agonist 102 | TAAR1 ag confirm 87 | Ga16 ag counter 63 | TAAR1 desensitize inactive | Ga16 antag count inactive
N/C(Cc1cccc2ccccc12)=N\OC(=O)c1ccccc1F	TAAR1 agonist 70 (no result: V1R ag counter, OXTR agonist, OXTR potentiator) | TAAR1 ag confirm 81 | Ga16 ag counter inactive | TAAR1 desensitize inactive | Ga16 antag count inactive
C=CCn1c(SCC(=O)N(CC)CC)nc(O)cc1=O	none
CCn1c(C)nc2cc(C(=O)NNC(=S)Nc3ccc(Cl)cc3)ccc21	TAAR1 agonist 54 | TAAR1 ag confirm 61 | Ga16 ag counter inactive | TAAR1 desensitize inactive | Ga16 antag count inactive
COc1ccc(/C=C(/Sc2nnc(-c3ccc(Cl)cc3)o2)C(=O)O)cc1	none
COc1ccc(C2=Nc3ccccc3NC(=O)C2N(CCc2cc(OC)cc(OC)c2)C(C)=O)cc1 (stereo not given)	none (no result: V1R ag counter, OXTR agonist, OXTR potentiator)
Cc1ccc(OCC(=O)Nc2ccc(NC(=O)c3ccccc3)c(C)c2)cc1	TAAR1 agonist 44 (no result: V1R ag counter, OXTR agonist, OXTR potentiator) | TAAR1 ag confirm 52 | Ga16 ag counter 21 | TAAR1 desensitize 63 | Ga16 antag count inactive
CCN1C(=O)CC(N2CCC(Cc3ccccc3)CC2)C1=O (stereo not given)	none
NC(=O)c1ncn([C@@H]2O[C@H](CNC(=O)[C@@H](N)Cc3cccnc3)[C@@H](O)[C@H]2O)n1	none (no result: V1R ag counter, OXTR agonist, OXTR potentiator)
CCN1C(N(C)CCc2cccs2)=N[C@@H](c2ccccc2)C(C(=O)OC)=C1C	TAAR1 agonist 68 | TAAR1 ag confirm 74 | Ga16 ag counter inactive | TAAR1 desensitize inactive | Ga16 antag count inactive
Nc1c(Br)cc(Br)c2c1C(=O)c1c(cccc1S(=O)(=O)O)C2=O	none (no result: V1R ag counter, OXTR agonist, OXTR potentiator)
COCc1nnc(NC(=O)C2CCN(C(=O)c3ccco3)CC2)s1	none
Cc1sc(NC(=O)c2ccco2)c(C(c2cccnc2)N2CCC(C)CC2)c1C (stereo not given)	TAAR1 agonist 62 | TAAR1 ag confirm 54 | Ga16 ag counter 22 | TAAR1 desensitize inactive | Ga16 antag count 23
c1ccc(CCNCCCOc2cccc3ccccc23)cc1	TAAR1 agonist 57 | TAAR1 ag confirm 95 | Ga16 ag counter 26 | TAAR1 desensitize 87 | Ga16 antag count 34
CN1C(=O)NC2(O)C(=O)c3ccccc3C12O (stereo not given)	none
COC(=O)c1cnc(Nc2nc(C(N)Cc3ccccc3)cs2)nc1C(F)(F)F (stereo not given)	TAAR1 agonist 63 (no result: V1R ag counter, OXTR agonist, OXTR potentiator) | TAAR1 ag confirm 50 | Ga16 ag counter 27 | TAAR1 desensitize inactive | Ga16 antag count 23
COc1ccc(C(=O)Nc2ccc(S(=O)(=O)N3CCOCC3)cc2)cc1	none
C/C(=N\NC(=O)c1nnn(-c2nonc2N)c1-c1ccc2c(c1)OCO2)c1ccc(C)cc1	TAAR1 agonist 125, TAAR1 antag 80 | TAAR1 ag confirm 127 | Ga16 ag counter 94 | TAAR1 desensitize 83 | Ga16 antag count 64
COc1ccc(-c2nn(-c3ccccc3)cc2C(=O)NC(=S)NNC(=O)c2ccncc2)cc1	TAAR1 agonist 101, TAAR1 antag 56 | TAAR1 ag confirm 82 | Ga16 ag counter 74 | TAAR1 desensitize 76 | Ga16 antag count 70
Cc1cccc(C(=O)NNC(=O)c2ccc(Br)cc2)c1	none
COc1ccc(CN2C(=O)C(C)Nc3ncnc(N4CCN(c5ccccc5)CC4)c32)cc1 (stereo not given)	none
O=C(C(=O)N1CCN(c2ccccc2F)CC1)c1cn(CC(=O)N2CCOCC2)c2ccccc12	none
COc1cccc2c(=O)n(CC(=O)Nc3cccc(F)c3)ccc12	TAAR1 agonist 61 | TAAR1 ag confirm 46 | Ga16 ag counter 40 | TAAR1 desensitize inactive | Ga16 antag count inactive
CN(C[C@@H](CC1CCCCC1)N(C[C@H](Cc1ccccc1)N(CCc1ccccc1)N=O)N=O)N=O	TAAR1 agonist 60 | TAAR1 ag confirm 94 | Ga16 ag counter inactive | TAAR1 desensitize inactive | Ga16 antag count inactive
Cc1ccc(S(=O)(=O)n2nc(OC(=O)c3c(F)cccc3Cl)cc2N)cc1	TAAR1 agonist 60 | TAAR1 ag confirm 65 | Ga16 ag counter 27 | TAAR1 desensitize inactive | Ga16 antag count inactive
O=c1oc(Nc2cccc(F)c2)nc2ccccc12	none
